Experimental data taken from ChEMBL document CHEMBL1681720, “Maintaining potent HTLV-I protease inhibition without the P3-cap moiety in small tetrapeptidic inhibitors” (Bioorg Med Chem Lett, 2011).

What was measured:
[1] = target: Protease (Human immunodeficiency virus 1) (UniProt Q9YQ12); experiment: Inhibition of recombinant HIV-1 protease at 50 nM
[2] = tested on: T1, Protease (Human T-cell leukemia virus type I), Q82134 [L40I]; experiment: Inhibition of HTLV-1 protease L40I mutant at 50 nM by fluorimetric assay
T1 sequence (whole entry): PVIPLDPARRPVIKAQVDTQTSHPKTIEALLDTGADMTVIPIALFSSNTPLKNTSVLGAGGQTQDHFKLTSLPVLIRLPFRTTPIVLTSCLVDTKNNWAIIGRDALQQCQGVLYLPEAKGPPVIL
Summary of the method: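 Recombinant L40I-mutant HTLV-I protease, mutation limits autoproteolysis; fluorescent substrate read-out. Test compound at 50 nM, percent inhibition from single determinations.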

Protease = Protease (Human T-cell leukemia virus type I, UniProt Q82134, L40I); experiment: Inhibition of HTLV-1 protease L40I mutant by fluorimetric assay
Summary of the method: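 Recombinant L40I-mutant HTLV-I protease, mutation limits autoproteolysis; fluorescent substrate cleavage. Percent inhibition measured singly at 1, 5, 10, 20, 50 and 100 nM test compound. IC50 read from fitted sigmoid plot, error range from RMSD of the plot.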

Sequence of Protease (Human immunodeficiency virus 1) (Q9YQ12 as listed by the source): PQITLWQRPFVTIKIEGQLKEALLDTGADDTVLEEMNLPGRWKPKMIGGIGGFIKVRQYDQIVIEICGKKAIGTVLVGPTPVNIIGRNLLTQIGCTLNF

SMILES | inhibition [1] [%] | inhibition [2] [%] | IC50 (Protease) [nM] | INH [1] [nM]
CC(C)(C)CNC(=O)[C@H]1N(C(=O)[C@@H](O)[C@H](Cc2ccccc2)NC(=O)[C@@H](NC(=O)C2CCCCN2)C(C)(C)C)CSC1(C)C (stereo in doubt; 14a) | 93 | 24 |  | 
CC(C)(C)CNC(=O)[C@H]1N(C(=O)[C@@H](O)[C@H](Cc2ccccc2)NC(=O)[C@@H](NC(=O)[C@@H](N)C(C)(C)C)C(C)(C)C)CSC1(C)C | 95 | 19 |  | 
CCCC(=O)N[C@H](C(=O)N[C@H](C(=O)N[C@@H](Cc1ccccc1)[C@H](O)C(=O)N1CSC(C)(C)[C@H]1C(=O)NCC(C)(C)C)C(C)(C)C)[C@@H](C)CC | 95 | 86 | 6.1 | 
CC(C)(C)CNC(=O)[C@H]1N(C(=O)[C@@H](O)[C@H](Cc2ccccc2)NC(=O)[C@@H](NC(=O)C(=O)c2ccccc2)C(C)(C)C)CSC1(C)C | 76 | 33 |  | 
CC(C)(C)CNC(=O)[C@H]1N(C(=O)[C@@H](O)[C@H](Cc2ccccc2)NC(=O)[C@@H](NC(=O)Cc2ccccc2)C(C)(C)C)CSC1(C)C | 22 | 8 |  | 
CCCC(=O)NC(C(=O)N[C@H](C(=O)N[C@@H](Cc1ccccc1)[C@H](O)C(=O)N1CSC(C)(C)[C@H]1C(=O)NCC(C)(C)C)C(C)(C)C)c1cc(F)c(F)c(F)c1 (stereo in doubt; 19a) [listing 1 of 2 here] | > 99 | 84 |  | 
CCCC(=O)NC(C(=O)N[C@H](C(=O)N[C@@H](Cc1ccccc1)[C@H](O)C(=O)N1CSC(C)(C)[C@H]1C(=O)NCC(C)(C)C)C(C)(C)C)c1cc(F)c(F)c(F)c1 (stereo in doubt; 20a) [listing 1 of 2 here] | > 99 | 81 |  | 
CC(C)(C)CNC(=O)[C@H]1N(C(=O)[C@@H](O)[C@H](Cc2ccccc2)NC(=O)[C@@H](NC(=O)C(C)(C)c2ccccc2)C(C)(C)C)CSC1(C)C | 80 | 4 |  | 
CC(C)(C)CNC(=O)[C@H]1N(C(=O)[C@@H](O)[C@H](Cc2ccccc2)NC(=O)[C@@H](NC(=O)[C@@H](N)c2ccccc2)C(C)(C)C)CSC1(C)C | > 99 | 69 | 37 | 
CC(C)(C)CNC(=O)[C@H]1N(C(=O)[C@@H](O)[C@H](Cc2ccccc2)NC(=O)[C@@H](NC(=O)[C@@H](N)Cc2ccccc2)C(C)(C)C)CSC1(C)C | > 99 | 28 |  | 
CCCC(=O)NC(C(=O)N[C@H](C(=O)N[C@@H](Cc1ccccc1)[C@H](O)C(=O)N1CSC(C)(C)[C@H]1C(=O)NCC(C)(C)C)C(C)(C)C)c1cc(F)c(F)c(F)c1 (single isomer, unassigned; enantiomer b) | 80 | 20 |  | 
CC(C)(C)CNC(=O)[C@H]1N(C(=O)[C@@H](O)[C@H](Cc2ccccc2)NC(=O)[C@@H](NC(=O)C2CCCCN2)C(C)(C)C)CSC1(C)C (single isomer, unassigned; enantiomer b) | 54 | 11 |  | 
CCCC(=O)N[C@H](C(=O)N[C@H](C(=O)N[C@@H](Cc1ccccc1)[C@H](O)C(=O)N1CSC(C)(C)[C@H]1C(=O)NCC(C)(C)C)C(C)(C)C)c1ccccc1 |  | 93 | 6.4 | 99
CC(C)(C)CNC(=O)[C@H]1N(C(=O)[C@@H](O)[C@H](Cc2ccccc2)NC(=O)[C@@H](NC(=O)C(C(=O)OCc2ccccc2)c2ccccc2)C(C)(C)C)CSC1(C)C (mixture of isomers) | 34 | 26 |  | 
CC(C)(C)CNC(=O)[C@H]1N(C(=O)[C@@H](O)[C@H](Cc2ccccc2)NC(=O)[C@@H](NC(=O)[C@H](O)c2ccccc2)C(C)(C)C)CSC1(C)C | 82 | 10 |  | 
CC(C)(C)CNC(=O)[C@H]1N(C(=O)[C@@H](O)[C@H](Cc2ccccc2)NC(=O)[C@@H](NC(=O)[C@@H](N)C2CCCCC2)C(C)(C)C)CSC1(C)C | 99 | 65 | 35.8 | 
CCCC(=O)NC(C(=O)N[C@H](C(=O)N[C@@H](Cc1ccccc1)[C@H](O)C(=O)N1CSC(C)(C)[C@H]1C(=O)NCC(C)(C)C)C(C)(C)C)c1cc(F)c(F)c(F)c1 (stereo in doubt; 19a) [listing 2 of 2 here] |  |  | 13.2 | 
CCCC(=O)NC(C(=O)N[C@H](C(=O)N[C@@H](Cc1ccccc1)[C@H](O)C(=O)N1CSC(C)(C)[C@H]1C(=O)NCC(C)(C)C)C(C)(C)C)c1cc(F)c(F)c(F)c1 (stereo in doubt; 20a) [listing 2 of 2 here] |  |  | 11 | 
CC[C@H](C)[C@H](N)C(=O)N[C@H](C(=O)N[C@@H](Cc1ccccc1)[C@H](O)C(=O)N1CSC(C)(C)[C@H]1C(=O)NCC(C)(C)C)C(C)(C)C | 97 | 31 |  | 
CC(C)(C)CNC(=O)[C@H]1N(C(=O)[C@@H](O)[C@H](Cc2ccccc2)NC(=O)[C@@H](NC(=O)[C@@H](O)c2ccccc2)C(C)(C)C)CSC1(C)C | 92 | 43 |  | 
CC(C)[C@H](N)C(=O)N[C@H](C(=O)N[C@@H](Cc1ccccc1)[C@H](O)C(=O)N1CSC(C)(C)[C@H]1C(=O)NCC(C)(C)C)C(C)(C)C | 96 | 26 |  | 
CCCC(=O)NC(C(=O)N[C@H](C(=O)N[C@@H](Cc1ccccc1)[C@H](O)C(=O)N1CSC(C)(C)[C@H]1C(=O)NCC(C)(C)C)C(C)(C)C)c1cc(F)c(F)c(F)c1 (stereo in doubt; 19b) | 68 | 18 |  | 
